From ChEMBL document CHEMBL4715825, “Synthesis and biological evaluations of marine oxohexadecenoic acids: PPARα/γ dual agonism and anti-diabetic target gene effects” (Eur J Med Chem, 2018)
Calls of active or inactive are those of the source.

Tests used:
COS-1 = test: Agonist activity at recombinant full length human PPARalpha/gamma/RXRalpha expressed in African green monkey COS-1 cells assessed as induction of PLIN1 driven luciferase reporter activity at 25 uM incubated for 18 hrs by dual luciferase reporter gene assay; format: cell-based; details: filed as agonist
In short: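 COS-1 cells were kept in DMEM/10% FBS at 37 °C, 5% CO2, and seeded at 7×10^4 per well. After 24 h they were lipofected with full-length PPAR and RXR expression plasmids, a PLIN1- or CPT1A-driven luciferase reporter and pRL-CMV Renilla control. Compound in DMSO (final 0.1%) was added 5 h later. After 18 h, cells were lysed for Dual-Luciferase readout. Three biological replicates were run in quadruplicate.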

[1] = biological target: T1, Peroxisome proliferator-activated receptor alpha (Homo sapiens) (UniProt Q07869); test: Agonist activity at human PPARalpha in human HuH-7 cells assessed as increase in ACSL3 gene expression at 50 uM incubated for 24 hrs by SYBR-green based qPCR analysis; format: cell-based; details: filed as agonist
T1 sequence (whole entry): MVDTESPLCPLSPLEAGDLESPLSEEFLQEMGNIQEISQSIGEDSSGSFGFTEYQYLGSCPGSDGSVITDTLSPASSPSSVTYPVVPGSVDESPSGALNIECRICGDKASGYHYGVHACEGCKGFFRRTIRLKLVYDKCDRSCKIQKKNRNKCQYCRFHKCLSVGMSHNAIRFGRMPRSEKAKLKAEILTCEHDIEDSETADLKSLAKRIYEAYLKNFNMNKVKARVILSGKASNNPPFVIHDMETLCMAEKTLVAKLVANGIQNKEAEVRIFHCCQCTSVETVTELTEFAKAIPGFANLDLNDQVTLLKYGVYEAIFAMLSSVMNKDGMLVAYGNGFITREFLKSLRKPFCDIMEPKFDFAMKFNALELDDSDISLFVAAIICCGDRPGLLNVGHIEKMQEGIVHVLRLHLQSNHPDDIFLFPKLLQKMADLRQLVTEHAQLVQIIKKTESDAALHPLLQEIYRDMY
In short: (§1)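 Cells were seeded at 2×10^5 per well and treated 24 h later with compound in DMSO (final 0.1%). The next day, cells were washed and scraped into RLT buffer. RNA was isolated, and target gene mRNA was quantified by SYBR-green qPCR with specific primers.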

SGBS [2] = test: Induction of adipogenesis in 8 day differentiated human SGBS cells assessed as increase in volume of lipid droplets at 25 uM measured upto 12 days by oil-O-red staining based inverted microscopic analysis; format: functional, cell-based; details: time day <=12
In short: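 SGBS cells were differentiated in Quickdiff for 4 days, supplemented with 25 µM oxo-fatty acid or 2 µM rosiglitazone, then in 3FC to day 8. Controls were DMSO (0.025%) or BSA (4.2 µM). Cells were fixed in 4% paraformaldehyde for 15 min and stained 15 min with Oil Red O for neutral lipids. They were imaged by inverted microscope at 10× and 40×. Three biological replicates were run in duplicate.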

SGBS [3] = test: Induction of adipogenesis in 8 day differentiated human SGBS cells assessed as increase in PPARG mRNA expression at 25 uM measured upto 12 days by qRT-PCR analysis; format: functional, cell-based; details: time day <=12
In short: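 SGBS cells were grown to confluence (day 0). Quickdiff medium was supplemented with compound or rosiglitazone for 4 days, followed by 3FC medium. DMSO or DMSO:BSA served as control. RNA was harvested on days 0, 4, 8 and 12, and expression was measured by SYBR-green qPCR. Data are mean ± SEM of at least three biological replicates in duplicate.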

SGBS [4] = test: Induction of adipogenesis in 8 day differentiated human SGBS cells assessed as upregulation of PPAR signalling genes at 25 uM incubated for 8 days by Illumina sequencing method; format: functional, cell-based
In short: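 SGBS cells were differentiated for 8 days: Quickdiff for days 0-4 with 2 µM rosiglitazone or 25 µM oxo-fatty acid:BSA, then 3FC. Total RNA was extracted (RIN 9.80-10.00) and strand-specific TruSeq libraries were sequenced on NextSeq 500 (2×75 bp paired-end). Reads were aligned to hg19 and quantified as RPKM. Data were expressed as log2 fold over day-0 cells (n = 2-4) and grouped into KEGG gene sets.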

[5] = biological target: T2, Peroxisome proliferator-activated receptor gamma (Homo sapiens) (UniProt P37231); test: Agonist activity at human PPARgamma in 8 day differentiated human SGBS cells assessed as increase in IRS1 gene expression at 25 uM incubated for 24 hrs by SYBR-green based qPCR analysis; format: cell-based; details: filed as agonist
T2 sequence (whole entry): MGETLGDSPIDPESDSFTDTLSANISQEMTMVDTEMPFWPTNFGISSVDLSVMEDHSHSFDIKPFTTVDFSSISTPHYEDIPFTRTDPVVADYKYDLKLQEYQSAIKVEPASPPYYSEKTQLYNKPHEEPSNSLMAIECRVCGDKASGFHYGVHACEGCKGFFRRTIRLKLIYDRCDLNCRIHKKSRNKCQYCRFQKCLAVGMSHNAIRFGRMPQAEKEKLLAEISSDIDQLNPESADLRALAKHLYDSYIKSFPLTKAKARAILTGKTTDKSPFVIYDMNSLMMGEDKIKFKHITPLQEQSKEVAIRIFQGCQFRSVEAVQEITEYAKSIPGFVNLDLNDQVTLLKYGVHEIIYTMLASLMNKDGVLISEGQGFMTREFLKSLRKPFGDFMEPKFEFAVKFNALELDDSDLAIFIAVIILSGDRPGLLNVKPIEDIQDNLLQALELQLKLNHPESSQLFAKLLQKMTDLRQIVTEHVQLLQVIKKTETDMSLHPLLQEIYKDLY

[6] = biological target: T1, Peroxisome proliferator-activated receptor alpha (Homo sapiens); test: Agonist activity at human PPARalpha in human HuH-7 cells assessed as increase in PLIN1 gene expression at 50 uM incubated for 24 hrs by SYBR-green based qPCR analysis; format: cell-based; details: filed as agonist; in short: as §1
[7] = biological target: T1, Peroxisome proliferator-activated receptor alpha (Homo sapiens); test: Agonist activity at human PPARalpha in 8 day differentiated human SGBS cells assessed as increase in ANGPTL4 gene expression at 25 uM incubated for 24 hrs by SYBR-green based qPCR analysis; format: cell-based; details: filed as agonist
In short: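 SGBS preadipocytes were seeded at passage P6-P8 and grown to confluence. They were differentiated for 4 days in Quickdiff (3FC plus dexamethasone, IBMX and rosiglitazone), then kept in 3FC with medium renewed every fourth day. On day 8, cells were stimulated for 24 h in 3FC with compound:BSA or rosiglitazone. SYBR-green qPCR used gene-specific primers. Data are mean ± SEM of three biological replicates in duplicate.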

Measured: Activity

CCCCCCCC(=O)/C=C/CCCCCC(=O)O
not listed: [6] | [7]
active: all other assays above

CCCCC/C=C/C(=O)CCCCCCCC(=O)O
not listed: COS-1 | [1]
active: all other assays above
